Bioassay records deposited in PubChem by The Scripps Research Institute Molecular Screening Center.
OX1R antag-1: human HCRTR1 antagonism; O43613; CHO/OX1R cells, Fluo-8 calcium fluorescence, orexin A; 0.43% of 330,000 active; inhibition, % at 5 µM;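 active means inhibition above its plate's threshold, mean inhibition of all tested compounds on the plate plus 3 SD, cut at about 37% in these data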;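 further: 0% = orexin A challenge wells and 100% = SB-334867-A antagonist wells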
CHO parental Ca: signal in parental CHO cells, OX1R antagonist counter-screen; inhibition, % at 5.6 µM; 0.63% of 330,000 active; parental CHO-K1, ATP-induced calcium, Fluo-8 fluorescence;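 active means inhibition above that plate's mean sample inhibition plus 3 SD, cut at about 26% in these data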;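 further: 0% = ATP-challenged DMSO wells and 100% = DMSO wells without ATP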
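Assay system: parental CHO cells; Read-out basis: percent inhibition of ATP-evoked calcium rise, normalized to controls; Benchmarks: ATP and no-ATP DMSO wells; Compound dosing: single nominal dose of 5.6 µM per compound; Signal: Fluo-8 calcium dye fluorescence; Also added: ATP as calcium-mobilizing challenge; Repeats: singlicate.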
TAAR1 antagonist: antagonists of human TAAR1. Q96RJ0. CHO RD-HGA16 TAAR1, Fluo-8 calcium fluorescence, antagonist. inhibition, % at 3 µM. 1.5% of 360,000 active. AID 624466;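 active means inhibition above a per-plate cutoff, the mean inhibition of test compounds on that plate plus 3 SD, cut at about 49% in these data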;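 further: 0% = DMSO plus EC80 beta-PEA response and 100% = DMSO alone without agonist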
Target sequence (Q96RJ0 whole entry, looked up): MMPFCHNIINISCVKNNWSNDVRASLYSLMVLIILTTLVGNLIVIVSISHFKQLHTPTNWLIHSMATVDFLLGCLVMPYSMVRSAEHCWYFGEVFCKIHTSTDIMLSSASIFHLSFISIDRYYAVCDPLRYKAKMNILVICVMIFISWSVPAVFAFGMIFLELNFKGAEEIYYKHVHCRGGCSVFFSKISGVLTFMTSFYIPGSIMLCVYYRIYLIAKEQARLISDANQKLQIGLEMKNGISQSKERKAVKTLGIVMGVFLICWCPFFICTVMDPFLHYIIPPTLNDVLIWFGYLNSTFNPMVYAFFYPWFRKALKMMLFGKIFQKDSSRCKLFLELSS
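Test system – hTAAR1-expressing CHO RD-HGA16 cells, Gα16-coupled · Also added – β-PEA at EC80 concentration, post-compound challenge · Compound – 3 µM, single point · Incubation – dye loading 75 min at 37 °C, then 30 min room temperature · Measured by – Fluo-8 intracellular calcium dye fluorescence, real-time kinetic reads · Benchmarks – vehicle and agonist controls · Replicates – singlicate, one well per test compound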
OX1R antag-2: antagonists of human orexin 1 receptor (OX1R); OX1R-expressing cells, FRET antagonist read-out; inhibition, % at 6.6 µM; 1.8% of 330,000 active; in the data active means inhibition mostly above about 38%, no sharp cut-off; inactive means mostly below about 40%;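 further: 0% = agonist challenge alone and 100% = reference antagonist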
TAAR1 ag: human TAAR1 agonism; Q96RJ0; CHO RD-HGA16 TAAR1, Fluo-8 calcium fluorescence; vehicle wells 0%, saturating PEA agonist 100%; 0.99% of 360,000 active; AID 624467; activation, % at 3 µM;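 active means activation above the mean activation of all test compounds in the run plus 3 SD, cut at about 38% in these data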
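Repeats: no replicates (n 1) | Material: CHO-derived RD-HGA16 cells with stable Gα16 and human TAAR1 | Technique: Kinetic Fluo-8 calcium fluorescence | Schedule: 17-24 h seeding, 75 min 37 °C dye, 30 min RT | Evaluation: % activation from peak over basal fluorescence ratio, DMSO-to-PEA scaled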
nonsel antag count: nonselective antagonism, TAAR1 counter-screen; shares compounds with TAAR1 antagonist; counterscreen cell line, calcium fluorescence, antagonist mode; inhibition, % at 3 µM; 77% of 2,400 active; in the data active means inhibition above about 22%;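 further: CHO-Ga16 host cells stimulated with ATP at an EC80 level; 0% = agonist EC80 plus vehicle and 100% = vehicle without agonist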
TAAR1 ant conf: confirmation of human TAAR1 antagonists; 40% of 2,400 active; shares compounds with TAAR1 antagonist; inhibition, % at 3 µM; TAAR1-expressing cells, fluorescence antagonist read-out; in the data active means inhibition above about 49%;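 further: CHO-Ga16 host cells challenged with agonist PEA near its EC80; 0% = agonist at EC80 plus vehicle and 100% = vehicle with no agonist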
Ga16 nonsel ag: nonselective Ga16 agonism, counter-screen; shares compounds with TAAR1 antagonist; Ga16-expressing cells, calcium fluorescence, agonist counterscreen; activation, % at 3 µM; 18% of 2,400 active; in the data active means activation above about 12%;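 further: 0% = vehicle wells and 100% = saturating stimulus response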
TAAR1 ag counter: activates human TAAR1 in antagonist counter-screen; 2% of 2,400 active; activation, % at 3 µM; shares compounds with TAAR1 antagonist; hTAAR1 cell line, fluorescence activation, agonist mode; in the data active means activation above about 37%;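 further: CHO cells stably expressing TAAR1 with calcium dye readout; 0% = DMSO vehicle and 100% = full agonist response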
Starred values were filed as active, the others as inactive. An excerpt weighted towards active compounds, which were near 4% of everything screened.

O=c1ccn(C2CCCCC2)c(=O)[nH]1 was read as TAAR1 antagonist 3.5 and TAAR1 ag 0.7.
`Cc1sc2ncnc(N3CCC(C(=O)N(CC(C)C)c4nc5ccccc5s4)CC3)c2c1C` gave OX1R antag-1 -34.0, CHO parental Ca -13.2, TAAR1 antagonist -26.0, OX1R antag-2 20.5 and TAAR1 ag -1.0.
Screening COc1ccc(/C=N/Nc2nc(-c3ccc(C)cc3)c(NC(C)=O)s2)cc1 returned OX1R antag-1 -4.9, CHO parental Ca -9.5, TAAR1 antagonist 50.8*, OX1R antag-2 10.8, TAAR1 ag -0.3, nonsel antag count 7.2, TAAR1 ant conf 42.4, Ga16 nonsel ag 0.9 and TAAR1 ag counter 4.2.
COc1ccc(CNS(=O)(=O)CCNCCc2ccccc2)cc1 was read as TAAR1 antagonist -11.8 and TAAR1 ag 16.4.
c1ccc(N(c2ccccc2)c2nc(-n3ccnc3)nc(-n3ccnc3)n2)cc1 was read as OX1R antag-1 82.2*, CHO parental Ca 41.6*, TAAR1 antagonist 103.9*, OX1R antag-2 42.2, TAAR1 ag 33.8, nonsel antag count 55.9*, TAAR1 ant conf 96.3*, Ga16 nonsel ag 27.0* and TAAR1 ag counter 43.4*.
For CCN1CCN(C(=O)c2cccc(OC3CCN(S(C)(=O)=O)CC3)c2)[C@@H](C)C1=O the results were OX1R antag-1 -16.0, CHO parental Ca -11.6, TAAR1 antagonist 5.0, OX1R antag-2 9.9 and TAAR1 ag -0.1.
For N=C1/C(=C\c2ccc(-c3ccc(C(=O)O)cc3)o2)C(=O)N=C2SC=C(c3ccccc3)N12 the results were TAAR1 antagonist 53.7*, TAAR1 ag 22.7, nonsel antag count 45.0*, TAAR1 ant conf 62.5*, Ga16 nonsel ag 16.0* and TAAR1 ag counter 14.5.
For Nc1[nH]c(C(=O)c2ccccc2)c(-c2cccc(C(F)(F)F)c2)c1C(=O)NCCc1c[nH]c2ccccc12 the results were TAAR1 antagonist -13.3 and TAAR1 ag 7.7.
`Cc1ccccc1NCCNc1ccccc1C` gave OX1R antag-1 -6.3, CHO parental Ca -15.4, TAAR1 antagonist -5.9, OX1R antag-2 4.9 and TAAR1 ag 8.8.
COc1ccc2[nH]c3c(c2c1)CCN1C(=O)C(CC(=O)NC/C=C(\C)CCC=C(C)C)C[C@H](C(=O)N2CCOCC2)[C@@]31CCC1CCCC1 (stereo not given in full) was read as OX1R antag-1 -8.3, CHO parental Ca -2.1, TAAR1 antagonist -1.2, OX1R antag-2 17.9 and TAAR1 ag 1.0.
Screening COc1ccc(NC(=O)c2ccc(C#N)cc2)cc1NS(=O)(=O)c1ccc(F)cc1 returned OX1R antag-1 -0.7, CHO parental Ca -3.8, TAAR1 antagonist 70.5*, OX1R antag-2 17.2, TAAR1 ag -0.3, nonsel antag count 5.5, TAAR1 ant conf 8.3, Ga16 nonsel ag 4.8 and TAAR1 ag counter 4.8.
Screening Cn1cccc1/C=C1\SC(=Nc2ccc(O)cc2)NC1=O returned OX1R antag-1 -12.9, CHO parental Ca -22.5, TAAR1 antagonist -14.0, OX1R antag-2 15.4 and TAAR1 ag 2.2.
